Experimental data published in ChEMBL document CHEMBL5724801, “EUbOPEN Chemogenomics Library - Multiplex” (2024).
Values joined by “and” are separate entries in the source; they are usually repeats but may differ in a detail not shown here. Equal entries are not always repeated.

Tested on: U2OS
Experiment: Multiplex assay against U2OS
Format: toxicity, cell-based
Conditions: human
Procedure, shortened: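 Cells were classed with CellPathfinder machine-learning gating, first as Hoechst high-intensity objects or normal cells, then (normal cells) as healthy, pyknosed or fragmented nuclei, and finally (pyknosed cells) as mitotic or apoptotic. Staining of live cells at seeding used Hoechst33342, BioTracker Green Microtubule Cytoskeleton Dye, MitoTracker Red and Annexin V Alexa Fluor 680, with imaging on a CQ1 microscope at 37°C and 5% CO2 after compound addition. Tubulin, mitochondrial-mass and membrane-permeability phenotypes are per cents of healthy-nucleus cells.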

[1] = 12 h, 1 µM, compound concentration 1 uM
[2] = 12 h, 10 µM, compound concentration 10 uM
[3] = 24 h, 1 µM, compound concentration 1 uM
[4] = 24 h, 10 µM, compound concentration 10 uM
[5] = 48 h, 1 µM, compound concentration 1 uM
[6] = 48 h, 10 µM, compound concentration 10 uM

SMILES: CC[C@H](Nc1ncnc2[nH]cnc12)c1nc2cccc(F)c2c(=O)n1-c1ccccc1 [IDELALISIB]
- Population Apoptotic (%) [1]: 50% and 55%
- Population Fragmented Nuclei (%) [1]: 1.02% and 4.85%
- Population Healthy Nuclei (%) [1]: 88.24% and 85.44%
- Population Hoechst High Intensity Objects (%) [1]: 0%
- Population Membrane Permeable-Phenotype (%) [1]: 1.45% and 1.7%
- Population Mitochondria Different-Phenotype (%) [1]: 0.29% and 7.39%
- Population Mitotic Cells (%) [1]: 50% and 45%
- Population Normal (%) [1]: 100%
- Population Pyknosed Nuclei (%) [1]: 10.74% and 9.71%
- Population Tubulin-Different-Phenotype (%) [1]: 3.19% and 1.14%
- Total Cell Count [1]: 391 and 206
- Population Apoptotic (%) [2]: 33.33% and 37.5%
- Population Fragmented Nuclei (%) [2]: 1.17% and 2.76%
- Population Healthy Nuclei (%) [2]: 86.55% and 75.17%
- Population Hoechst High Intensity Objects (%) [2]: 0%
- Population Membrane Permeable-Phenotype (%) [2]: 10.47% and 14.68%
- Population Mitotic Cells (%) [2]: 66.67% and 62.5%
- Population Normal (%) [2]: 100%
- Population Pyknosed Nuclei (%) [2]: 12.28% and 22.07%
- Total Cell Count [2]: 342 and 145
- Population Apoptotic (%) [3]: 46.94% and 30.77%
- Population Fragmented Nuclei (%) [3]: 1.87% and 2.83%
- Population Healthy Nuclei (%) [3]: 88.97% and 86.64%
- Population Hoechst High Intensity Objects (%) [3]: 0% and 0.4%
- Population Membrane Permeable-Phenotype (%) [3]: 0.84% and 2.34%
- Population Mitochondria Different-Phenotype (%) [3]: 0.21% and 5.14%
- Population Mitotic Cells (%) [3]: 53.06% and 69.23%
- Population Normal (%) [3]: 100% and 99.6%
- Population Pyknosed Nuclei (%) [3]: 9.16% and 10.53%
- Population Tubulin-Different-Phenotype (%) [3]: 1.68% and 0.47%
- Total Cell Count [3]: 535 and 248
- Population Apoptotic (%) [4]: 44.64% and 41.38%
- Population Fragmented Nuclei (%) [4]: 2.79% and 2.6%
- Population Healthy Nuclei (%) [4]: 84.19% and 78.57%
- Population Hoechst High Intensity Objects (%) [4]: 0%
- Population Membrane Permeable-Phenotype (%) [4]: 7.73% and 14.88%
- Population Mitotic Cells (%) [4]: 55.36% and 58.62%
- Population Normal (%) [4]: 100%
- Population Pyknosed Nuclei (%) [4]: 13.02% and 18.83%
- Population Tubulin-Different-Phenotype (%) [4]: 12.15% and 4.13%
- Total Cell Count [4]: 430 and 154
- Population Apoptotic (%) [5]: 46.67% and 39.53%
- Population Fragmented Nuclei (%) [5]: 2.53% and 4.9%
- Population Healthy Nuclei (%) [5]: 87.97% and 84.56%
- Population Hoechst High Intensity Objects (%) [5]: 0%
- Population Membrane Permeable-Phenotype (%) [5]: 0.84% and 3.48%
- Population Mitochondria Different-Phenotype (%) [5]: 0.12% and 3.48%
- Population Mitotic Cells (%) [5]: 53.33% and 60.47%
- Population Normal (%) [5]: 100%
- Population Pyknosed Nuclei (%) [5]: 9.49% and 10.54%
- Population Tubulin-Different-Phenotype (%) [5]: 1.08% and 1.16%
- Total Cell Count [5]: 948 and 408
- Population Apoptotic (%) [6]: 55.68% and 62.86%
- Population Fragmented Nuclei (%) [6]: 2.47% and 5.05%
- Population Healthy Nuclei (%) [6]: 84.72% and 78.9%
- Population Hoechst High Intensity Objects (%) [6]: 0%
- Population Membrane Permeable-Phenotype (%) [6]: 3.78% and 8.72%
- Population Mitotic Cells (%) [6]: 44.32% and 37.14%
- Population Normal (%) [6]: 100%
- Population Pyknosed Nuclei (%) [6]: 12.81% and 16.06%
- Population Tubulin-Different-Phenotype (%) [6]: 5.33% and 5.23%

SMILES: O=S(=O)(c1ccccc1)c1cnc2c(N3CCNCC3)cccc2c1 [INTEPIRDINE]
- Population Apoptotic (%) [1]: 76% and 70%
- Population Fragmented Nuclei (%) [1]: 23% and 17%
- Population Healthy Nuclei (%) [1]: 68% and 71%
- Population Hoechst High Intensity Objects (%) [1]: 1% and 0%
- Population Membrane Permeable-Phenotype (%) [1]: 6% and 7%
- Population Mitochondria Different-Phenotype (%) [1]: 3% and 6%
- Population Mitotic Cells (%) [1]: 23% and 30%
- Population Normal (%) [1]: 98% and 100%
- Population Pyknosed Nuclei (%) [1]: 7% and 11%
- Population Tubulin-Different-Phenotype (%) [1]: 4% and 7%
- Population Apoptotic (%) [2]: 58% and 85%
- Population Fragmented Nuclei (%) [2]: 25% and 10%
- Population Healthy Nuclei (%) [2]: 61% and 79%
- Population Hoechst High Intensity Objects (%) [2]: 3% and 2%
- Population Membrane Permeable-Phenotype (%) [2]: 23% and 12%
- Population Mitochondria Different-Phenotype (%) [2]: 11% and 13%
- Population Mitotic Cells (%) [2]: 41% and 14%
- Population Normal (%) [2]: 96% and 97%
- Population Pyknosed Nuclei (%) [2]: 12% and 10%
- Population Tubulin-Different-Phenotype (%) [2]: 14% and 10%
- Total Cell Count [2]: 204 and 139
- Population Apoptotic (%) [3]: 80% and 69%
- Population Fragmented Nuclei (%) [3]: 22% and 14%
- Population Healthy Nuclei (%) [3]: 67% and 73%
- Population Hoechst High Intensity Objects (%) [3]: 2% and 0%
- Population Membrane Permeable-Phenotype (%) [3]: 7% and 3%
- Population Mitochondria Different-Phenotype (%) [3]: 2% and 3%
- Population Mitotic Cells (%) [3]: 19% and 30%
- Population Normal (%) [3]: 97% and 99%
- Population Pyknosed Nuclei (%) [3]: 9% and 12%
- Population Tubulin-Different-Phenotype (%) [3]: 4% and 1%
- Total Cell Count [3]: 319 and 108
- Population Apoptotic (%) [4]: 72% and 77%
- Population Fragmented Nuclei (%) [4]: 23% and 10%
- Population Healthy Nuclei (%) [4]: 60% and 77%
- Population Hoechst High Intensity Objects (%) [4]: 3% and 0%
- Population Membrane Permeable-Phenotype (%) [4]: 17% and 10%
- Population Mitochondria Different-Phenotype (%) [4]: 14% and 17%
- Population Mitotic Cells (%) [4]: 27% and 22%
- Population Normal (%) [4]: 96% and 99%
- Population Pyknosed Nuclei (%) [4]: 16% and 11%
- Population Tubulin-Different-Phenotype (%) [4]: 10% and 6%
- Total Cell Count [4]: 233 and 156
- Population Apoptotic (%) [5]: 89% and 76%
- Population Fragmented Nuclei (%) [5]: 15% and 13%
- Population Healthy Nuclei (%) [5]: 70% and 68%
- Population Hoechst High Intensity Objects (%) [5]: 3%
- Population Membrane Permeable-Phenotype (%) [5]: 6% and 3%
- Population Mitochondria Different-Phenotype (%) [5]: 4% and 2%
- Population Mitotic Cells (%) [5]: 10% and 23%
- Population Normal (%) [5]: 96%
- Population Pyknosed Nuclei (%) [5]: 14% and 18%
- Population Tubulin-Different-Phenotype (%) [5]: 4% and 2%
- Total Cell Count [5]: 416 and 148
- Population Apoptotic (%) [6]: 78% and 95%
- Population Fragmented Nuclei (%) [6]: 22% and 13%
- Population Healthy Nuclei (%) [6]: 59% and 75%
- Population Hoechst High Intensity Objects (%) [6]: 4% and 2%
- Population Membrane Permeable-Phenotype (%) [6]: 15% and 10%
- Population Mitochondria Different-Phenotype (%) [6]: 7% and 12%
- Population Normal (%) [6]: 95% and 97%
- Population Pyknosed Nuclei (%) [6]: 17% and 11%
- Population Tubulin-Different-Phenotype (%) [6]: 6% and 4%
- Total Cell Count [6]: 302 and 201

SMILES: C=C(C)[C@H]1CN[C@H](C(=O)O)[C@H]1CC(=O)O [KAINIC ACID]
- Population Apoptotic (%) [1]: 30.91% and 58.82%
- Population Fragmented Nuclei (%) [1]: 1.23% and 1.12%
- Population Healthy Nuclei (%) [1]: 87.5% and 89.39%
- Population Hoechst High Intensity Objects (%) [1]: 0%
- Population Membrane Permeable-Phenotype (%) [1]: 1.41% and 1.88%
- Population Mitochondria Different-Phenotype (%) [1]: 0.23% and 4.38%
- Population Mitotic Cells (%) [1]: 69.09% and 41.18%
- Population Normal (%) [1]: 100%
- Population Pyknosed Nuclei (%) [1]: 11.27% and 9.5%
- Population Tubulin-Different-Phenotype (%) [1]: 0.7% and 0.62%
- Total Cell Count [1]: 488 and 179
- Population Apoptotic (%) [2]: 57.14% and 30.77%
- Population Fragmented Nuclei (%) [2]: 0.95% and 4.3%
- Population Healthy Nuclei (%) [2]: 89.13% and 81.72%
- Population Hoechst High Intensity Objects (%) [2]: 0%
- Population Membrane Permeable-Phenotype (%) [2]: 0.27% and 3.29%
- Population Mitochondria Different-Phenotype (%) [2]: 0.27% and 4.61%
- Population Mitotic Cells (%) [2]: 42.86% and 69.23%
- Population Normal (%) [2]: 100%
- Population Pyknosed Nuclei (%) [2]: 9.93% and 13.98%
- Population Tubulin-Different-Phenotype (%) [2]: 0.53% and 0%
- Total Cell Count [2]: 423 and 186
- Population Apoptotic (%) [3]: 37.88% and 41.38%
- Population Fragmented Nuclei (%) [3]: 1.93% and 1.32%
- Population Healthy Nuclei (%) [3]: 88.3% and 85.96%
- Population Hoechst High Intensity Objects (%) [3]: 0%
- Population Membrane Permeable-Phenotype (%) [3]: 0.84% and 3.06%
- Population Mitochondria Different-Phenotype (%) [3]: 0.17% and 5.61%
- Population Mitotic Cells (%) [3]: 62.12% and 58.62%
- Population Normal (%) [3]: 100%
- Population Pyknosed Nuclei (%) [3]: 9.78% and 12.72%
- Population Tubulin-Different-Phenotype (%) [3]: 0.5% and 0.51%
- Total Cell Count [3]: 675 and 228
- Population Apoptotic (%) [4]: 43.86% and 44.44%
- Population Fragmented Nuclei (%) [4]: 0.5% and 1.63%
- Population Healthy Nuclei (%) [4]: 90.02% and 91.02%
- Population Hoechst High Intensity Objects (%) [4]: 0%
- Population Membrane Permeable-Phenotype (%) [4]: 0.37% and 1.79%
- Population Mitochondria Different-Phenotype (%) [4]: 0% and 2.69%
- Population Mitotic Cells (%) [4]: 56.14% and 55.56%
- Population Normal (%) [4]: 100%
- Population Pyknosed Nuclei (%) [4]: 9.48% and 7.35%
- Population Tubulin-Different-Phenotype (%) [4]: 0.92% and 0.9%
- Total Cell Count [4]: 601 and 245
- Population Apoptotic (%) [5]: 36.05% and 33.33%
- Population Fragmented Nuclei (%) [5]: 2.72% and 1.63%
- Population Healthy Nuclei (%) [5]: 90.38% and 86.14%
- Population Hoechst High Intensity Objects (%) [5]: 0%
- Population Membrane Permeable-Phenotype (%) [5]: 0.98% and 1.89%
- Population Mitochondria Different-Phenotype (%) [5]: 0.44% and 1.89%
- Population Mitotic Cells (%) [5]: 63.95% and 66.67%
- Population Normal (%) [5]: 100%
- Population Pyknosed Nuclei (%) [5]: 6.89% and 12.23%
- Population Tubulin-Different-Phenotype (%) [5]: 0.62% and 0.95%
- Population Apoptotic (%) [6]: 44.57% and 57.89%
- Population Fragmented Nuclei (%) [6]: 3.7% and 0.47%
- Population Healthy Nuclei (%) [6]: 88.18% and 90.59%
- Population Hoechst High Intensity Objects (%) [6]: 0%
- Population Membrane Permeable-Phenotype (%) [6]: 0.8% and 2.08%
- Population Mitochondria Different-Phenotype (%) [6]: 0.2% and 2.08%
- Population Mitotic Cells (%) [6]: 55.43% and 42.11%
- Population Normal (%) [6]: 100%
- Population Pyknosed Nuclei (%) [6]: 8.11% and 8.94%
- Population Tubulin-Different-Phenotype (%) [6]: 0.7% and 1.3%
- Total Cell Count [6]: 1134 and 425
